Only some compounds are listed: those with a hit (about 1.3% of all), similar ones and a draw of the others.
Tn7 DDE FP: inhibitors of Tn7 peptide binding to fibrin DD(E), primary screen, biochemical, fluorescence polarization, human fibrin, Tn7 probe; hit rate 0.13% among 370,000; Fibrinogen beta chain (Homo sapiens), P02675; inhibition, % at 8.3 µM; FP displacement of FITC-Tn7 peptide from fibrin DD(E); 0% = median of compound wells per plate;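 active = inhibition above the mean of compounds falling within the control limits plus 3 SD of them, cut at about 14% in these data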;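 note: 0% = plate median of compound wells and 100% = 10 µM Aha-Tn7 peptide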
Target sequence (P02675 whole entry, looked up): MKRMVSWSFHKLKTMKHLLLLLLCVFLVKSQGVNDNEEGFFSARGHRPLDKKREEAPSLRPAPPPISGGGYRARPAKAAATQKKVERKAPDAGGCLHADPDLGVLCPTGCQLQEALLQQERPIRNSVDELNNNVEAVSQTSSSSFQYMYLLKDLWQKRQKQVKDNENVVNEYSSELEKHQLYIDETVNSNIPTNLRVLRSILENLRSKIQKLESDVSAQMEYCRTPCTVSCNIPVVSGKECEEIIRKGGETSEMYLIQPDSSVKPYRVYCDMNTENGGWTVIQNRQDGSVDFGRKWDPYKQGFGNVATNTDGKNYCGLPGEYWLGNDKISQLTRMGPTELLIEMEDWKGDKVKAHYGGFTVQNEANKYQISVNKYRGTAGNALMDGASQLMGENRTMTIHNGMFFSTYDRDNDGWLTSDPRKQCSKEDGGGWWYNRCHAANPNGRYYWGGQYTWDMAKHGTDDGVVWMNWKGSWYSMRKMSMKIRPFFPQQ
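System: human fibrin DD(E); quantity: Fibrin-DD(E) at 2 µM final; also added: fluorescent Tn7 probe at 0.1 µM; compound dosing: single nominal test concentration of 8.3 µM per compound; schedule: 10 min preincubation, 3 h with tracer, room temperature; detection: fluorescence polarization of the labelled Tn7 tracer; repeats: one replicate per compound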
Tn6 DDE FP: inhibitors of Tn6 peptide binding to fibrin DD(E), primary screen, biochemical, fluorescence polarization, human fibrin, Tn6 probe. Fibrinogen beta chain (Homo sapiens), P02675. AID 720509, 2013. hit rate 0.21% among 370,000. inhibition, % at 8.3 µM. Fibrin DD(E) TRITC-Tn6 fluorescence polarization displacement;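 active = inhibition above a per-campaign cutoff: mean of compounds within control limits plus 3 SD, cut at about 15% in these data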;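 note: 0% = median of all compound wells on the plate and 100% = blocking peptide control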
CRFR2-BP ag: agonists of CRF-BP/CRF-R2 complex, primary screen, cell-based, HEK293, calcium dye fluorescence, uHTS; CRF-binding protein / CRF receptor 2 complex (human); calcium dye fluorescence (FLIPR); percent of saturating CRF peptide response; activation, % at 13.2 µM; hit rate 0.46% among 350,000; AID 588473, 2011;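 active = activation of at least 50%, plus an integration ratio under a set limit after plate pattern correction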;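 note: plate controls were neutral control wells without compound for no effect and CRF at EC100 for full effect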
CRFR2-BP antag: antagonists of CRF-BP/CRF-R2 complex, primary screen, cell-based, HEK293, calcium dye fluorescence, uHTS; CRF-induced calcium fluorescence; inhibition, % at 11.8 µM; hit rate 0.59% among 350,000;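 active = inhibition of the ligand-induced calcium signal above about 50% at the single tested concentration, limit read from the data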
Tn7 DDE conf: inhibitors of Tn7 peptide binding to fibrin DD(E), confirmation, biochemical, fluorescence polarization, human fibrin, Tn7 probe. shares compounds with Tn7 DDE FP. FP displacement of TRITC-Tn7 peptide from DD(E); 0% set at plate's compound-well median. inhibition, % at 8.3 µM. hit rate 5% among 460. AID 720628, 2013;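 active = inhibition above the campaign cutoff, the mean of compounds within control limits plus 3 SD, cut at about 14% in these data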;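 note: 100% = median FP of high control wells holding Aha-Tn7 inhibitor peptide; displacers lower polarization since freed probe rises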
Tn7 DDE ctr: DD(E)-Tn7 binding inhibition, counter-screen | shares compounds with Tn7 DDE FP | fibrin DD(E), TRITC-Tn7 probe displacement, fluorescence polarization | inhibition, % at 8.3 µM | hit rate 3% among 460;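 active = inhibition above the cutoff, the mean of compounds lying between the control bounds plus 3 SD of those compounds, cut at about 17% in these data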;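 note: 0% = median of compound sample wells and 100% = excess unlabeled Aha-Tn7 peptide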
* hit, by the source's call; x = not tested or not shown.

SMILES | Tn7 DDE FP | Tn6 DDE FP | CRFR2-BP ag | CRFR2-BP antag | others
C1=C(c2c[nH]c3ccccc23)CCN(Cc2ccccc2)C1 | 2.8 | 2.8 | 4.0 | -13.6
CCCCC1(CCCC)C(=O)NC(=Nc2cccc(C)c2)NC1=O | -3.4 | 5.5 | 88.6* | 54.9*
CCN1C(=O)C(=C/C=C/c2ccco2)C(=O)N(CC)C1=S | -8.0 | -8.4 | 50.0* | -90.5
CCn1c(O)c(C=Nc2ccc(N3CCOCC3)cc2)c(=O)n(CC)c1=S | 3.3 | 5.2 | 97.0* | -159.0
Cc1ccsc1C(=O)C1CCCN(Cc2cnc(N3CCCC3)s2)C1 (stereo not given) | -2.1 | 1.4 | -2.5 | 30.4
CCC(C)C1N=C(c2ccccc2)c2cc(Cl)ccc2N(CC(=O)NCc2ccco2)C1=O (stereo not given) | 5.7 | 4.6 | 3.9 | 55.1*
CCn1c(O)c(C=Nc2ccc(N3CCOCC3)c(Br)c2)c(=O)n(CC)c1=S | 0.5 | 2.8 | 99.5* | -125.9
CCn1c(O)c(/C=N/N2CCOCC2)c(=O)n(CC)c1=S | -0.5 | -4.7 | -1.4 | -2.3
Oc1c(Cl)c(Cl)c(Cl)c(Cl)c1Cl | -0.3 | -9.7 | 10.7 | 53.5*
Cc1cc(C=C(C#N)C#N)ccc1N1CCCC1 | -4.3 | 1.0 | 76.0* | -140.1
CCCCC12CNCC(C)(CNC1)C2=O | 17.3* | -3.4 | -1.9 | 17.2 | Tn7 DDE conf=-7.5;Tn7 DDE ctr=-13.1
CC(=O)C1CCC2C3CCC4CC(O)CCC4(C)C3C(=O)CC12C (stereo not given) | -3.9 | 7.3 | -1.1 | -1.1
CC1=NCCc2c1[nH]c1cc(O)ccc21 | 76.4* | 1.1 | 220.4* | -209.2 | Tn7 DDE conf=34.6*;Tn7 DDE ctr=-3.5
COc1ccccc1-n1c(-c2ccccc2Cl)nc2ccccc2c1=O | 16.0* | -1.2 | -2.0 | 13.9 | Tn7 DDE conf=7.1;Tn7 DDE ctr=8.2
COc1ccc2c3c([nH]c2c1)C(C)=NCC3 | -2.7 | -1.4 | 4.3 | -23.7
CCCC1(CCC)C(=O)NC(=Nc2ccccc2)NC1=O | 3.4 | -0.4 | -0.4 | -6.0
Cc1ncc([N+](=O)[O-])n1CCOC(N)=O | 0.0 | -7.3 | -0.1 | 67.3*
O=C(CCCN1CCC2(CC1)C(=O)NCN2c1ccccc1)c1ccc(F)cc1 | 5.7 | -0.5 | 137.0* | 10.0
O=c1[nH]c(=S)n(-c2ccc(Cl)cc2)c(O)c1C=Nc1ccc(N2CCOCC2)cc1 | 1.7 | 0.1 | 52.9* | -87.0
O=c1[nH]c2cc(Cl)ccc2n1C1CCN(Cc2ccc(-c3nc4ccc(F)cc4nc3-c3ccccc3)cc2)CC1 | 6.2 | 5.4 | x | x
Cc1ccc(NC(=O)CN2C(=O)CN=C(c3ccccc3)c3cc(Cl)ccc32)cc1 | -3.5 | 6.1 | 0.5 | 8.4
CCCCOc1nc2ccccc2c(=O)n1-c1ccccc1 | 15.3* | 4.3 | -0.6 | -15.3 | Tn7 DDE conf=6.3;Tn7 DDE ctr=-3.5
O=C1NC(=S)NC(=O)C1=Cc1ccc2c(c1)CCN2CCCCl | x | x | -2.6 | 2.8
COc1ccc2nc(-c3ccc(CN4CCC(n5c(=O)[nH]c6ccccc65)CC4)cc3)c(-c3ccccc3)nc2c1 | -0.4 | 0.8 | x | x
Nc1cc(Cl)c2nonc2c1[N+](=O)[O-] | 7.5 | -8.5 | -2.6 | 58.0*
SMILES | Tn7 DDE FP | Tn6 DDE FP | CRFR2-BP ag | CRFR2-BP antag | others
Nc1c2c(nc3ccccc13)CCN(Cc1ccccc1)C2 | 6.9 | -1.5 | 68.8* | -50.5
Cc1ccccc1N1C(=O)NC(=O)/C(=C\c2ccc3c(c2)CCCN3Cc2ccccc2)C1=O | -3.9 | -2.7 | 57.9* | -173.8
O=C(Nc1ccc2ccccc2c1)N1C[C@H]2C[C@@H](C1)c1cccc(=O)n1C2 | 2.2 | -0.6 | 3.9 | 17.2
Cn1c(CN2CCN(C(=O)COc3ccccc3)CC2)nc2cc([N+](=O)[O-])ccc21 | -6.2 | -4.4 | -0.7 | 21.5
O=C1OC(c2ccc([N+](=O)[O-])cc2)=N/C1=C/N1CC2CC(C1)c1cccc(=O)n1C2 (stereo not given) | 3.4 | 0.7 | 22.2 | -13.0
O=c1[nH]c(=S)n(C2CC2)c(O)c1C=Nc1cccc(C(F)(F)F)c1 | 14.5* | 2.2 | 1.0 | -23.5 | Tn7 DDE conf=-4.8;Tn7 DDE ctr=-13.7
CCN1/C(=C\C=C\C2=[N+](CC)c3ccccc3C2(C)C)C(C)(C)c2ccccc21 | x | x | 260.2* | -275.6
C#CCN1CCN(c2cccc(C(F)(F)F)c2)CC1 | 1.4 | 5.6 | 0.2 | -5.1
COc1ccc(N2C(=O)NC(=O)/C(=C\c3cn(C)c4ccccc34)C2=O)cc1 | x | x | 119.9* | -69.2
Clc1ccc(Cl)c(Cl)c1 | -6.5 | 2.3 | x | x
COC(=O)Cn1cc(/C=C2\C(=O)NC(=O)N(c3ccc(OC)cc3)C2=O)c2ccccc21 | 2.8 | 0.1 | 81.4* | -55.4
CC[n+]1c(-c2ccccc2)c2cc(N)ccc2c2ccc(N)cc21 | 6.2 | 55.9* | 29.3 | -7.8
COC(=O)C1=C(c2ccc(OC(F)(F)F)cc2)C[C@@H]2CC[C@H]1N2C(=O)NCc1cc(C)oc1C(F)(F)F | 2.5 | 10.3 | 0.6 | 18.5
COc1ccc2[nH]c(C)c(CCNCc3cccnc3)c2c1 | 18.4* | 6.2 | 15.2 | 5.1 | Tn7 DDE conf=6.4;Tn7 DDE ctr=-3.3
CCOC(=O)[C@]12Cc3c(cc(OC)c(OC)c3OC)[C@H]1N(C)C(=O)c1cc(OC)ccc12 | 14.6* | 1.6 | x | x | Tn7 DDE conf=10.6;Tn7 DDE ctr=6.4
O=[N+]([O-])c1c(Cl)c(Cl)c(Cl)c(Cl)c1Cl | 6.0 | 1.5 | -0.2 | 8.9
O=C(NCCN1CCC2(CC1)C(=O)NCN2c1ccccc1)c1ccc(F)cc1F | 0.5 | 4.0 | x | x
Clc1cnc(Oc2ccc(Oc3ncc(Cl)cc3Cl)cc2)c(Cl)c1 | 3.2 | 1.3 | 0.5 | 72.0*
COc1ccccc1-n1c(-c2ccoc2)nc2ccccc2c1=O | 3.8 | -2.9 | -0.3 | -3.6
N#Cc1ccc(OCC(=O)N2CCN(Cc3ccc4c(c3)OCO4)CC2)cc1 | 4.7 | -1.3 | -2.2 | -0.9
COc1ccc(CN2Cc3cc(N4CCOCC4)ccc3-n3nncc3C2)cc1 | -3.0 | -3.4 | x | x
O=C(Cn1c(=O)c(C(F)(F)F)nc2ccccc21)N1CCC2(CC1)OCCO2 | -1.1 | 3.4 | -0.2 | 8.3
CC(C)N1C(=O)/C(=C/C=C/c2ccco2)C(=O)N(Cc2ccco2)C1=O | 0.9 | 7.7 | 4.8 | -18.1
CS(=O)(=O)c1ccc(C2=C(CNC(=O)c3ccncc3)[C@H]3CC[C@@H](C2)N3Cc2ccccc2)cc1 | 6.0 | -2.4 | -0.3 | 15.6
COc1ccc2[nH]cc(CCNCc3cccnc3)c2c1 | -0.6 | -9.4 | -0.3 | 8.4
